The values that follow come from ChEMBL document CHEMBL1133680, “Benzo[c]quinolizin-3-ones: a novel class of potent and selective nonsteroidal inhibitors of human steroid 5alpha-reductase 1” (J Med Chem, 2000).

Assay [1] has as its target T1, 3-oxo-5-alpha-steroid 4-dehydrogenase 1 (Homo sapiens, UniProt P18405).
T1 sequence (P18405 whole entry): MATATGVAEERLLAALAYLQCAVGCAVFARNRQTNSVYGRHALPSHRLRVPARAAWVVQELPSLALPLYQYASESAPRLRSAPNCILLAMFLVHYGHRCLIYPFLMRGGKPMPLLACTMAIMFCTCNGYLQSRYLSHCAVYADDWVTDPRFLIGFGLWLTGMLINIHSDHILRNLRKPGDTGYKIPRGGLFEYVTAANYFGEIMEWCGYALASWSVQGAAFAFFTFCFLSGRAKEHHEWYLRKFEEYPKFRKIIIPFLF
The assay can be described thus: Inhibition of recombinant Steroid 5-alpha-reductase type I expressed in CHO cells. Format: cell-based.

Assay [2] has as its target T1, 3-oxo-5-alpha-steroid 4-dehydrogenase 1. The assay can be described thus: Inhibition of recombinant steroid 5-alpha-reductase type I expressed in CHO cells. It counts as cell-based.
In assay [3] the target is T2, 3-oxo-5-alpha-steroid 4-dehydrogenase 2 (Homo sapiens) (UniProt P31213).
T2 sequence (whole entry): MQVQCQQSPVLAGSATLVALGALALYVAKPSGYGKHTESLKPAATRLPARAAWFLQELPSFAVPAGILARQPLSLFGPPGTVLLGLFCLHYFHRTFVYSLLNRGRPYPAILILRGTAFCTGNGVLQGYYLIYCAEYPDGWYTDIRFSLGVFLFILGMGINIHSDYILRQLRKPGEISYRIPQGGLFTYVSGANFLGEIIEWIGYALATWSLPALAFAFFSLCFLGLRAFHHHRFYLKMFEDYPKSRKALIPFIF
The assay can be described thus: Inhibitory activity against steroid 5-alpha-reductase type 2 in human prostate homogenates at 10 uM. It counts as tissue-based. Conditions: Prostate gland. Put shortly: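 Native 5αR-2 assayed in total human prostate homogenate with 50 nM testosterone, a level below the 5αR-1 Km so only type 2 is active. Percent inhibition was measured at 10 µM inhibitor.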

The target of assay [4] is T1, 3-oxo-5-alpha-steroid 4-dehydrogenase 1. The assay can be described thus: Inhibitory activity against Steroid 5-alpha-reductase type I in human scalp homogenates. Format: tissue-based. Put shortly:
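Native 5αR-1 assayed in total human scalp homogenate with testosterone at micromolar level. 10 nM finasteride was included to suppress the co-active 5αR-2, and the value is reported as IC50.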

For assay [5] the target is unchanged. Briefly: Inhibition constant against recombinant Steroid 5-alpha-reductase type I expressed in CHO cells. Format: cell-based.
The target is the same in assay [6]. Briefly: Inhibitory activity against recombinant Steroid 5-alpha-reductase type I expressed in CHO cells. It counts as cell-based.
The target in assay [7] is T3, 3-oxo-5-alpha-steroid 4-dehydrogenase 2 (Homo sapiens, UniProt P31213).
T3 sequence (P31213 whole entry): T2 sequence (whole entry)
The assay can be described thus: Inhibitory activity against steroid 5-alpha-reductase type 2 in human prostate homogenates. It counts as tissue-based, Prostate gland. Put shortly: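 Native 5αR-2 in total human prostate homogenate, with 50 nM testosterone so that only type 2 is active (Km 0.2 µM vs 1.7 µM for type 1). Inhibition measured at 10 µM or as IC50. Finasteride and LY191704 used as selectivity controls.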

With `CC1CC(=O)C=C2CCc3cc(Cl)ccc3N21` (configuration not stated), the IC50 in assay [1] stood at 204 nM.
Still for that read-out and setting: then `CC1CC2=CC(=O)CCN2c2ccc(Cl)cc21` (configuration not stated), with 14.4 nM.
Consider `Cc1ccc2c(c1)CCC1=CC(=O)CCN12`, for which the 50% inhibitory concentration (IC50) in assay [2] stood at 376 nM.
Consider `Cc1ccc2c(c1)CCC1CC(=O)C=CN21` (configuration not stated), for which the IC50 in assay [2] is 176 nM.
Same read-out and setting: then `C[C@H]1Cc2cc(Cl)ccc2N2C=CC(=O)CC12` (some centres not stated), with 9100 nM; and `CC1C(=O)C=CN2c3ccc(Cl)cc3CCC12` (configuration not stated), with 141 nM.
Compound `CN1C(=O)CC[C@@H]2c3ccc(Cl)cc3CC[C@H]21` [BEXLOSTERIDE] showed an inhibition in assay [3] of 19%. The IC50 in assay [4] was 2.3 nM.
Consider `C[C@@H]1CC2CC(=O)C=CN2c2ccc(Cl)cc21` (some centres not stated), for which the IC50 in assay [2] turned out to be 188 nM.
On the same count and under the same terms, then `O=C1C=CN2c3ccc(Cl)cc3CCC2C1` (configuration not stated), with 459 nM.
Regarding `CC1=C2CCc3cc(C)ccc3N2CCC1=O`, in assay [5], the Ki was determined as 5.8 nM. Besides, in assay [3], the inhibition was determined as 20%. The IC50 in assay [2] is 20 nM; in assay [4], 41 nM.
As for `CC1=C2CCc3ccccc3N2CCC1=O`, in assay [2], the IC50 stood at 185 nM.
On the same count and under the same terms, then `C[C@@H]1C(=O)C=CN2c3ccccc3CCC12` (some centres not stated), with 2700 nM.
For `CC1C(=O)C=CN2c3ccccc3CCC12` (configuration not stated), in assay [1], the IC50 amounted to 4300 nM.
Still for that read-out and setting: the value for `Cc1ccc2c(c1)C(C)CC1=CC(=O)CCN12` (configuration not stated) was 14.3 nM.
`Cc1ccc2c(c1)CCC1[C@H](C)C(=O)C=CN21` (some centres not stated): the IC50 in assay [2] turned out to be 137 nM.
`Cc1ccc2c(c1)CCC1C(C)C(=O)C=CN21` (configuration not stated): the IC50 in assay [1] is 312 nM.
As to `Cc1c2n(ccc1=O)-c1ccccc1CC2`, in assay [1], the IC50 came to 1400 nM.
The same measure, in the same setting: then `CC1=C2CC(C)c3cc(Cl)ccc3N2CCC1=O` (configuration not stated), with 8.5 nM.
Regarding `CC1=C2CCc3cc(Cl)ccc3N2CCC1=O`, in assay [5], the Ki amounted to 2.7 nM. In addition, in assay [3], the inhibition was determined as 20%. Further, the IC50 stood at 7.6 nM in assay [2] and 41 nM in assay [4].
With `CC1=C2C(C)Cc3cc(Cl)ccc3N2CCC1=O` (configuration not stated), the IC50 in assay [1] stood at 15.6 nM.
`CC1Cc2cc(Cl)ccc2-n2ccc(=O)cc21` (configuration not stated): the IC50 in assay [1] amounted to 1880 nM.
Turning to `CC1Cc2cc(Cl)ccc2N2CCC(=O)C=C12` (configuration not stated), the concentration for half-maximal inhibition (IC50) in assay [2] stood at 346 nM.
`CC(C)(C)NC(=O)[C@H]1CC[C@H]2[C@@H]3CC[C@H]4NC(=O)C=C[C@]4(C)[C@H]3CC[C@]12C` [FINASTERIDE]: the Ki in assay [6] turned out to be 366 nM. This compound showed an IC50 in assay [7] of 2.2 nM.
For `CC1=C2CC(C)c3cc(C)ccc3N2CCC1=O` (configuration not stated), the IC50 in assay [1] was determined as 15.8 nM.
